An excerpt weighted towards active compounds, which were near 4.1% of everything screened.
SMARCA2 activ – activators of SMARCA2 function. MG213 cells, MMTV-luciferase reporter, dexamethasone, overnight. activation, % at 9.1 µM. 370,000 tested, 1% active. AID 652017; in the data active = activation above about 7.8%;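 note: 0% = vehicle wells and 100% = reference activator wells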
TbMetRS inhib – Trypanosoma brucei MetRS inhibition; inhibition, % at 11.9 µM; purified T. brucei MetRS, ATP depletion, Kinase-Glo luminescence; 360,000 tested, 0.4% active; AID 624268;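 active = inhibition above a per-plate cutoff of the control wells' mean inhibition plus 3 SD, cut at about 5.5% in these data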;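 note: 0% = DMSO wells median and 100% = median of wells with control inhibitor compound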
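Material – parasite MetRS enzyme · Medium – HEPES-MgCl2-KCl buffer plus DTT, spermine, BSA, pyrophosphatase · Reagent – ATP, methionine and E. coli bulk tRNA substrates · Times – 15 min enzyme-compound preincubation, 2 h reaction, 10 min detection, 25 °C · Measured by – luminescence of leftover ATP · Evaluation – percent inhibition relative to median high and low control wells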
Efflux pump mplx – antifungal efflux pump inhibition, Nile Red retention | AID 485275 | inhibition, % at 10 µM | 330,000 tested, 0.44% active | S. cerevisiae Candida pump triplex;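 active = plate passing quality check with inhibition over a set limit, or well fluorescence over plate mean plus 4 SD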;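 note: Nile Red retained in pooled yeast measured as flow cytometry median fluorescence; 0% = buffer negative control and 100% = Enniatin B positive control; higher means more Nile Red kept so more efflux inhibition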
TAG inh – inhibitors of triacylglycerol accumulation; H9c2 cells, Nile Red lipid (TAG) fluorescence; cells loaded with 200 µM oleic acid; inhibition, % at 12.5 µM; 230,000 tested, 0.66% active;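 active = pattern-corrected inhibition of lipid staining of at least 50% with the nuclear-stain viability signal not falling by more than 50%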;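 note: 0% = DMSO wells and 100% = triacsin C control wells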
AHR activator – human AHR activation. P35869. AHR-responsive luciferase reporter cells, luminescence. activation, % at 5 µM. 320,000 tested, 2.5% active; in the data active = activation above about 47%;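 note: 0% = vehicle wells and 100% = reference agonist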
Target sequence (P35869 whole entry, looked up): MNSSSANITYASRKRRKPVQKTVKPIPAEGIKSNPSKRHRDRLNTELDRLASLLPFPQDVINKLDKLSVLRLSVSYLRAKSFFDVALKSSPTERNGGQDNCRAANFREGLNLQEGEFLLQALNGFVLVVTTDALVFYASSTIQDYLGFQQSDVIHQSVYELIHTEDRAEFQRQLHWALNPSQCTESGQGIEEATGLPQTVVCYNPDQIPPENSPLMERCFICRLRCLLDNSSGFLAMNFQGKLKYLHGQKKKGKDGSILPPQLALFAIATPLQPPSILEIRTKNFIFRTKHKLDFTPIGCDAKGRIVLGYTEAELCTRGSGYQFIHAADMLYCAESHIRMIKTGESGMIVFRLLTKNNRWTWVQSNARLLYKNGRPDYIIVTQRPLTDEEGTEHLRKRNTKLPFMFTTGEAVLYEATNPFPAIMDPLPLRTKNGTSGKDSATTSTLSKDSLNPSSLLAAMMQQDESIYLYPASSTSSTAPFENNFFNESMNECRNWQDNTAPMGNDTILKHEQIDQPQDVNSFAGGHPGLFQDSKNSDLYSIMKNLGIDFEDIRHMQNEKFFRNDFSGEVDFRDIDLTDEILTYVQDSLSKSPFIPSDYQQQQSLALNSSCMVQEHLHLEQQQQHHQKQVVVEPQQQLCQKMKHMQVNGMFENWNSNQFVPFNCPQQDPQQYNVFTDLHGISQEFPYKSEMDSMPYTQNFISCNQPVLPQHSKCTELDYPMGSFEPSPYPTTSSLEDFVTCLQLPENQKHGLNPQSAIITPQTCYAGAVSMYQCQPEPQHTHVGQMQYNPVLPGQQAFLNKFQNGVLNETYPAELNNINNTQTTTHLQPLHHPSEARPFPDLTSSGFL
AHR act cf – confirmation of human aryl hydrocarbon receptor activators. shares compounds with AHR activator. human cells, AHR-responsive luciferase reporter, luminescence. activation, % at 9 µM. 2,300 tested, 87% active. AID 2845; in the data active = activation above about 49%;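 note: HepG2 hepatoma cells carrying a DRE-driven firefly luciferase reporter; 0% = vehicle wells and 100% = reference agonist wells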
PXR counter – PXR activation, counter-screen for AHR activators | shares compounds with AHR activator | cell-based PXR reporter, luciferase luminescence | activation, % at 11.6 µM | 2,300 tested, 88% active | AID 434939; in the data active = activation above about 11%;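 note: human hepatoma DPX-2 cells expressing full-length human PXR; 0% = DMSO and 100% = reference agonist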
* = called active by the depositor; . = no result given.

SMILES	SMARCA2 activ	TbMetRS inhib	Efflux pump mplx	TAG inh	AHR activator	AHR act cf	PXR counter
COc1cccc(-c2nnc(SCC(=O)Nc3ccc(OCc4ccccc4)cc3)n2Cc2ccco2)c1	-4.6	.	.	.	.	.	.
COc1cccc(NC(=O)Nc2ccc3c(c2)OCO3)c1	1.5	-1.2	-1.3	-16.5	109.5*	64.6*	38.5*
Cc1cc(SCC(=O)c2cccs2)nc2c(C)cccc12	-3.1	-0.8	-0.1	.	82.6*	99.9*	64.7*
Cc1cc(N/N=C/c2ccccc2O)nc(-c2ccccc2O)n1	-2.1	0.4	5.0	.	118.6*	40.2	9.0
C/C(=C\C(=O)c1ccccc1)NNc1nc2ccccc2s1	3.0	-1.8	0.1	-14.2	97.2*	18.1	53.7*
CSC(=NC#N)N1CCN(c2cccc(Cl)c2)CC1	2.2	-0.6	0.0	-2.2	114.6*	6.9	41.1*
Cc1cc(O)cc(=O)n1-c1cc(C(F)(F)F)cc(C(F)(F)F)c1	0.1	.	.	.	.	.	.
COc1ccc(NC(=O)c2ccc(Cl)nc2)cc1S(=O)(=O)N1CCCCC1	-2.6	-0.7	0.1	.	121.4*	84.8*	63.4*
CCN1C(=O)CC(C(C)C)N(C2CCCC2)c2nc(Nc3ccc(C(=O)NC4CCN(C)CC4)cc3OC)ncc21 (stereo unspecified)	.	0.5	.	27.8	.	.	.
C=C1c2cc3c(cc2NC(=S)N1Cc1ccccc1)OCO3	-3.4	0.2	0.0	-10.0	86.5*	64.5*	144.9*
Clc1ccc(-c2cn3cc(Cl)ccc3n2)cc1	5.7	-0.2	0.3	.	87.5*	123.9*	19.2*
COc1ccc(OC)c(/C=C2\NC(=O)NC2=O)c1	-2.0	-0.2	0.0	.	1.5	.	.
C[C@@H]1CN(C(=O)OC(C)(C)C)CCN1c1ccc(N2CCS(=O)(=O)CC2)c(C#N)c1	-2.2	.	.	.	.	.	.
Cc1cc(=O)[nH]c(N/N=C/c2ccc(Br)s2)n1	4.0	0.3	0.1	4.3	81.2*	65.8*	.
O=C(NC1CCCCN(Cc2cccc(C(F)(F)F)c2)C1=O)c1cccc([N+](=O)[O-])c1 (stereo unspecified)	-3.0	.	.	.	.	.	.
COc1ccccc1-c1noc(-c2ccco2)n1	4.4	-1.2	0.0	.	90.2*	119.6*	17.3*
O=C(Cn1cnc2ccccc2c1=O)Nc1ccc2c(c1)OCO2	3.0	0.4	0.4	.	92.7*	70.2*	17.5*
COC(=O)c1cc2c(c3c4cc(F)ccc4n(C(=O)c4ccccc4)c13)C(=O)N(C1CCCCC1)C2	-3.8	.	.	.	.	.	.
Cc1c(C)n(CCCN(C)C)c2ncnc(NCc3ccccc3)c12	-1.1	-0.7	-0.1	.	1.2	.	.
O=C(CSc1nc2ccccc2c(=O)n1CCCO)NCc1ccccc1	-3.1	-1.1	-0.1	.	-0.6	.	.
Cn1cncc1C#Cc1c(C=O)n(C)c2ccccc12	1.6	0.2	-0.1	18.6	114.0*	109.2*	22.8*
FC(F)(F)Oc1ccc(Cn2ccc3ccc(-c4ccc5ccn(Cc6ccc(OC(F)(F)F)cc6)c5c4)cc32)cc1	-2.0	.	.	.	.	.	.
COc1ccc(C(CCNCc2ccc(F)cc2)c2ccc(F)cc2)cc1 (stereo unspecified)	-0.9	-1.3	-0.1	-5.9	2.6	.	.
Cc1c(-c2ccc(/C=N/NC(=O)C(=O)Nc3ccccc3F)o2)cccc1[N+](=O)[O-]	-4.5	-0.8	0.2	4.0	0.5	.	.
CCOc1cccc2sc(NC(=O)c3ccc(Br)s3)nc12	2.0	0.0	-0.1	23.1	97.4*	20.3	13.1*
SMILES	SMARCA2 activ	TbMetRS inhib	Efflux pump mplx	TAG inh	AHR activator	AHR act cf	PXR counter
O=C(CSc1nnc(-c2ccco2)n1-c1ccc(Cl)cc1)Nc1ccccc1-c1ccccc1	-3.0	.	.	.	.	.	.
O=C(NCC1COc2ccccc2O1)c1ccc(NC(=O)C(Cl)Cl)cc1 (stereo unspecified)	-1.4	.	.	.	.	.	.
CCCC(=O)Nc1nnc(SCC(=O)N2CCCCC2)s1	-1.0	0.4	0.0	.	-0.2	.	.
N#Cc1ccc(Cn2ccc3ccc(-c4ccc5ccn(Cc6ccc(C#N)cc6)c5c4)cc32)cc1	-0.9	.	.	.	.	.	.
Cc1nc(N2N=C3/C(=C/c4ccc(F)cc4)CCCC3C2c2ccc(F)cc2)sc1C(=O)N(C)C (stereo unspecified)	-3.1	-0.3	0.4	.	92.0*	93.0*	114.7*
CC(=O)Nc1ccc(NC(=O)CSc2ncc(C(=O)Nc3ccc(F)cc3)c(=O)n2C)cc1	2.0	-0.4	-0.1	-0.3	98.0*	126.6*	20.9*
Cc1ccc(C(=O)Nc2cccc(C(F)(F)F)c2)cc1Nc1ncnc2nc[nH]c12	-6.6	0.4	-0.2	-7.2	83.7*	39.1	30.0*
C=C(C)COc1ccc(-c2[nH]ncc2Oc2ccccc2OC)c(O)c1	-1.8	0.3	-0.1	.	98.0*	55.5*	65.9*

Compound activity as filed in PubChem.
